In general, IC50 refers to the concentration needed to halve the response being measured. One may read the EC50 as the concentration giving half of the maximal effect.

This note sets out measurements from ChEMBL document CHEMBL4152343, “Design, Synthesis, and Pharmacological Evaluation of Second-Generation Tetrahydroisoquinoline-Based CXCR4 Antagonists with Favorable ADME Properties” (J Med Chem, 2018).

Series [1] has as its target T1, C-X-C chemokine receptor type 4 (Homo sapiens, UniProt P61073). Briefly: Antagonist activity at CXCR4 in human CCRF-CEM cells assessed as inhibition of SDF-1alpha-induced calcium release preincubated for 25 mins followed by SDF-1alpha stimulation and measured for 90 secs by calcium flux assay. The class given is functional, cell-based.
In series [2] the target is Muscarinic acetylcholine receptor. Briefly: Antagonist activity at mAChR in human CCRF-CEM cells assessed as inhibition of acetylcholine-induced calcium release preincubated for 25 mins followed by acetylcholine stimulation and measured for 90 secs by calcium flux assay. The class given is functional, cell-based. An outline of the steps:
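Endogenous muscarinic receptors in CCRF-CEM cells (HBSS/HEPES/BSA buffer, 40,000 cells/well, dye-loaded 30 min at 37°C). Calcium flux recorded 90 s by FDSS. IC50 by 4-parameter logistic fit against an internal control compound; duplicate wells, single experiment.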
For orientation: Calcium assays in cells follow changes in intracellular calcium, usually with a dye or a luminescent sensor.

Another series deals with Cytochrome P450 2D6 (Homo sapiens, UniProt P10635). Briefly: Inhibition of recombinant human CYP2D6 expressed in insect cells microsomes using AMMC as substrate preincubated for 30 mins followed by NADP addition and measured after 45 mins by fluorescence analysis. The class given is ADME.
Series [3] is described as follows: Metabolic stability in human liver microsomes assessed as parent compound remaining after 10 mins by LC-MS/MS analysis. It counts as ADME, microsome. The conditions noted are these: read-out: Stability. A digest of the protocol:
(§1)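 Compound depletion measured by LC/MS/MS after 10 min at 37 °C in liver microsome preparations (CYP450 and other NADP-dependent enzymes). Values are % of compound remaining; duplicates in a single experiment.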
For orientation: Liver microsomes are vesicles of endoplasmic reticulum, rich in cytochrome P450 enzymes.

A short description of series [4]: Metabolic stability in mouse liver microsomes assessed as parent compound remaining after 10 mins by LC-MS/MS analysis. The class given is ADME, microsome. The conditions noted are these: read-out: Stability. A digest of the protocol:
as §1

The target in another series is Cytochrome P450 3A4 (Homo sapiens, UniProt P08684). Briefly: Inhibition of human CYP3A4. It counts as ADME.
The target of series [5] is Voltage-gated inwardly rectifying potassium channel KCNH2 (Homo sapiens, UniProt Q12809). Briefly: Displacement of [3H]astemizole from human ERG expressed in HEK cell membranes. A digest of the protocol:
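Binding assay measuring [3H]astemizole displacement in HEK membranes overexpressing hKv11.1.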
For orientation: Loss of bound radioactivity is the signal in a displacement assay; it reports binding, not function.

The target in series [6] is T1, C-X-C chemokine receptor type 4. Briefly: Agonist activity at CXCR4 in human CCRF-CEM cells assessed as induction of calcium release incubated for 25 mins by calcium flux assay. The class given is functional, cell-based. A digest of the protocol: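 CCRF-CEM T lymphoblasts (endogenous CXCR4) in HBSS/20 mM HEPES/0.1% fatty-acid-free BSA, 40,000 cells/well, dye-loaded 30 min at 37°C, then 15 min at room temperature. Compounds added at final 25,000–0.423 nM (0.5% DMSO) and calcium flux read by FDSS for 90 s.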

For series [7], the target named is Voltage-gated L-type calcium channel (Homo sapiens, UniProt Q13936+Q13698+Q01668+O60840). Briefly: Antagonist activity at L-type calcium channel (unknown origin). The class given is protein assay.
The nature of series [8]: Permeability of compound at pH 5.5 by PAMPA. The conditions noted are these: read-out: permeability. The class given is ADME. A digest of the protocol:
(§2)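 Compound from 10 mM DMSO stock diluted 1:100 to 100 µM (1% DMSO) in pH 7.4 or pH 5.5 donor buffer, then filtered. Lipid-coated filter membrane with pH 7.4 acceptor buffer; incubated 4 h at room temperature. UV plate reading gives Pc. Duplicates in two independent experiments unless noted.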

Series [9] is described as follows: Permeability of compound at pH 7.4 by PAMPA. The conditions noted are these: read-out: permeability. The class given is ADME. A digest of the protocol:
as §2

The species entered for another series is Homo sapiens. Briefly: Selectivity index, ratio of IC50 for antagonist activity at mAChR in human CCRF-CEM cells to IC50 for antagonist activity at CXCR4 in human CCRF-CEM cells. It counts as cell-based.

T1 sequence (P61073 whole entry): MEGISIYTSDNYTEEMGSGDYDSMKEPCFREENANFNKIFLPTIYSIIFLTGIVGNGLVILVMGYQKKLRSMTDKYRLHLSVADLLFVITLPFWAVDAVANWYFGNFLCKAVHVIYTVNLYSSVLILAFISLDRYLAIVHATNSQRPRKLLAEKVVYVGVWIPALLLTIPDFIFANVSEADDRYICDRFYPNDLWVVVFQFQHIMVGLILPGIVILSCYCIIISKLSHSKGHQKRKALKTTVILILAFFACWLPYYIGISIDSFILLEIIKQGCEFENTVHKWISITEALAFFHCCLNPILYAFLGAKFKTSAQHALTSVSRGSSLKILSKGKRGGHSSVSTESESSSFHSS
Cytochrome P450 2D6, sequence (P10635 whole entry): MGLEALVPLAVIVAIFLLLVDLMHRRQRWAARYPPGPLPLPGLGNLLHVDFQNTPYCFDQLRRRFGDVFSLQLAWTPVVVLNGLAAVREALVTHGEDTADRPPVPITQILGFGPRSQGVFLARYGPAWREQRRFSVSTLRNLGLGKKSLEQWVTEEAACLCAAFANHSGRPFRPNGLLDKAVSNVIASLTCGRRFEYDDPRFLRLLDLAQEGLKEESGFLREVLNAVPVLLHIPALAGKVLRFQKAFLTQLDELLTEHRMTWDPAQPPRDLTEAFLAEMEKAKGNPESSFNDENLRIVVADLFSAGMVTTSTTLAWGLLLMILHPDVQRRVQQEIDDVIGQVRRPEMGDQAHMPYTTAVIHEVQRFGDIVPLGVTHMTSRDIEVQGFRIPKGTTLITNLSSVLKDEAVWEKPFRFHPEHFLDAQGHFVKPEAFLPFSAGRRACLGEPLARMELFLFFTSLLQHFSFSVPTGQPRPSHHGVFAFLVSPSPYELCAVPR
Cytochrome P450 3A4, sequence (P08684 whole entry): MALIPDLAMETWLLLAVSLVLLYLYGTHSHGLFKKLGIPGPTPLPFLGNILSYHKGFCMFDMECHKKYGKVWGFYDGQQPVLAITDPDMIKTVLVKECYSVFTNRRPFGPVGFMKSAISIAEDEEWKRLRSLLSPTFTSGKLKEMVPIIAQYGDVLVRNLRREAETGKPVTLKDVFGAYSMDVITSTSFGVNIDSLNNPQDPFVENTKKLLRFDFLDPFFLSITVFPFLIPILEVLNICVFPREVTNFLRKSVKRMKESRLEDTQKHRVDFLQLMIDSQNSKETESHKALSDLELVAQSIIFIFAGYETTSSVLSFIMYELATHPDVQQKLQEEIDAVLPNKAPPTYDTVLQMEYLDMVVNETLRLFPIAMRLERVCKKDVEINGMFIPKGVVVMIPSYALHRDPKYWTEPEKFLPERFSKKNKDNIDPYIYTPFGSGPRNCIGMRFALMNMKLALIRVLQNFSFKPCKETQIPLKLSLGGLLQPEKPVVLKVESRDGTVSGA
Voltage-gated inwardly rectifying potassium channel KCNH2, sequence (Q12809 whole entry): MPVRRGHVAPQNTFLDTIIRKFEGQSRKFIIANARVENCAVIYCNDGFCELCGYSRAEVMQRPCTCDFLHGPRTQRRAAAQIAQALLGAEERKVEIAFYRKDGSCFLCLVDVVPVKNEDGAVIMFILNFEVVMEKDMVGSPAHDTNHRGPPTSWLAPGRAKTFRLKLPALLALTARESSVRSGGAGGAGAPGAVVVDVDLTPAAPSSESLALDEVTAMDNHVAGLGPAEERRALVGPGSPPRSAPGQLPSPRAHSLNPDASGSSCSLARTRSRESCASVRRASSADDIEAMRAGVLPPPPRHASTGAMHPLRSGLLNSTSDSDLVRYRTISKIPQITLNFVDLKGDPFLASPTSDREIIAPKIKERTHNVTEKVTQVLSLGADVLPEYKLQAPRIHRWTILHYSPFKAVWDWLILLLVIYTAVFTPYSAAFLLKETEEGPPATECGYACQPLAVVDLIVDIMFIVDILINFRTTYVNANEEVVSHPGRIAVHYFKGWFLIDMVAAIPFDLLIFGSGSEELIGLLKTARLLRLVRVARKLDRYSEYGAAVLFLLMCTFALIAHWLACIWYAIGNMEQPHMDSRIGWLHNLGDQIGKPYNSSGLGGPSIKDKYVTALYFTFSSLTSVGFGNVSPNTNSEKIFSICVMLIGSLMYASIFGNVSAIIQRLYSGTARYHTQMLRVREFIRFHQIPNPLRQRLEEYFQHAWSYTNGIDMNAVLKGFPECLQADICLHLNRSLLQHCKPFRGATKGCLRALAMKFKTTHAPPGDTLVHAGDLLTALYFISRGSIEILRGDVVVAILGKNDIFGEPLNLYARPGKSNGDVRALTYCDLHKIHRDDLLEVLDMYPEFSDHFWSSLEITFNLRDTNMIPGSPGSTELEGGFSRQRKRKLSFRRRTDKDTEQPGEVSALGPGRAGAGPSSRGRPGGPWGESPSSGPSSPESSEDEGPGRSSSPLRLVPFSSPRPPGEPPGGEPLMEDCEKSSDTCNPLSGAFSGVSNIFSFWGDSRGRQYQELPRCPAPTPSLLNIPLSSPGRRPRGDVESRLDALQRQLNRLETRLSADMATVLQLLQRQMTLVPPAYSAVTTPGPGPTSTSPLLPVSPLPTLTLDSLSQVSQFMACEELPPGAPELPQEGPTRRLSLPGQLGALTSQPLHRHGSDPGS

Consider `CN(C[C@H]1Cc2c(cccc2N2CCNCC2)CN1)[C@H]1CCCc2cccnc21`, for which the concentration for half-maximal inhibition (IC50) was 0.00608 µM in [1]; 7.18 µM in [2]; > 20 µM at Cytochrome P450 2D6; > 20 µM against Cytochrome P450 3A4; 20.3 µM in [5]; > 80 µM in series [7]. For the same compound, the figures for the remaining at 10 min in series [3] and in series [4] were 99.7% and 19.9%, respectively. For the same compound, the EC50 in series [6] is > 30 µM.
For `CN(C[C@H]1Cc2c(cccc2N2CCN(c3ccccn3)CC2)CN1)[C@H]1CCCc2cccnc21`, the half-inhibitory concentration (IC50) in series [1] was 0.0179 µM; in [2], 1.98 µM; at Cytochrome P450 2D6, 2.52 µM; against Cytochrome P450 3A4, 3.16 µM. The remaining at 10 min in [3] is 27.4%; in series [4], 46.1%. Moreover, the Papp in series [8] came to 12.9 ×10⁻⁶ cm/s. Besides, the EC50 in [6] is > 30 µM.
In the case of `CN(C[C@H]1Cc2c(cccc2N2CCN(c3ncccn3)CC2)CN1)[C@H]1CCCc2cccnc21`, the IC50 is 0.0307 µM in series [1], 0.887 µM in [2], 0.508 µM on Cytochrome P450 2D6 and 3.35 µM at Cytochrome P450 3A4. The remaining at 10 min was 35.5% in [3] and 35.1% in series [4]. For the same compound, the Papp in series [8] was found to be 36 ×10⁻⁶ cm/s. In series [6], the EC50 is > 30 µM.
Take `CN(C[C@H]1Cc2c(cccc2N2CCN3CCC[C@@H]3C2)CN1)[C@H]1CCCc2cccnc21`: the IC50 was 0.00359 µM in series [1], 26.1 µM in series [2], > 20 µM at Cytochrome P450 2D6 and > 20 µM against Cytochrome P450 3A4. For the same compound, the remaining at 10 min is 52.2% in series [3] and 36.7% in series [4]. Further, the Papp in series [9] is 74 ×10⁻⁶ cm/s. In [6], the EC50 is > 30 µM. For the same compound, the Ratio IC50 in the series filed under Homo sapiens is > 5000.
Regarding `CN(C[C@H]1Cc2c(cccc2N2CCN(Cc3ccccn3)CC2)CN1)[C@H]1CCCc2cccnc21`, the IC50 in series [1] was 0.00447 µM; in series [2], 10.8 µM; on Cytochrome P450 2D6, 11 µM; on Cytochrome P450 3A4, 6.79 µM. Moreover, the remaining at 10 min in series [3] came out at 4.2%; in series [4], 40.4%. For the same compound, the Papp in series [8] is 8.2 ×10⁻⁶ cm/s. Moreover, the EC50 in series [6] is > 30 µM.
As to `CN1CCN(c2cccc3c2C[C@H](CN(C)[C@H]2CCCc4cccnc42)N(C)C3)CC1`, the IC50 in series [1] is 0.171 µM; in [2] it was > 16.7 µM; at Cytochrome P450 2D6, > 20 µM; at Cytochrome P450 3A4 it was > 20 µM. The remaining at 10 min was 83.3% in series [3] and 41.7% in series [4]. Moreover, in series [9], the Papp stood at 36.4 ×10⁻⁶ cm/s. Further, the EC50 in series [6] was > 30 µM.
Take `C[C@@H]1CN(c2cccc3c2C[C@H](CN(C)[C@H]2CCCc4cccnc42)NC3)C[C@H](C)N1`: the IC50 was 0.061 µM in series [1], > 33.3 µM in series [2], > 20 µM on Cytochrome P450 2D6 and > 20 µM against Cytochrome P450 3A4. For the same compound, the figures for the remaining at 10 min in series [3] and in series [4] were 100% and 85.6%, respectively. Besides, the Papp in series [9] turned out to be 3.9 ×10⁻⁶ cm/s. In addition, the EC50 in [6] is > 30 µM.
`COCCN(C[C@H]1Cc2c(cccc2N2CCNCC2)CN1)[C@H]1CCCc2cccnc21`: the IC50 in series [1] was 0.154 µM; in series [2] it was 5.6 µM; at Cytochrome P450 2D6, 14.2 µM; at Cytochrome P450 3A4 it was > 20 µM. The remaining at 10 min was determined as 90.3% in series [3] and 83.7% in series [4]. Also, the Papp in series [9] worked out at 0.1 ×10⁻⁶ cm/s. In series [6], the EC50 was > 30 µM.
In the case of `CN(C[C@H]1Cc2c(cccc2N2CCN(c3cccc(C(F)(F)F)c3)CC2)CN1)[C@H]1CCCc2cccnc21`, the IC50 in series [1] is > 16.7 µM; in [2], 9.25 µM; at Cytochrome P450 2D6 it was 6.48 µM; at Cytochrome P450 3A4, 2.21 µM. Moreover, the remaining at 10 min in series [3] came out at 90.3%; in series [4] it was 72.3%. Besides, in series [9], the Papp is 14.1 ×10⁻⁶ cm/s. Further, in [6], the concentration giving a half-maximal response (EC50) is > 30 µM.
Take `OCCN(C[C@H]1Cc2c(cccc2N2CCNCC2)CN1)[C@H]1CCCc2cccnc21`: the IC50 in [1] is 0.195 µM; in series [2] it was > 33.3 µM; on Cytochrome P450 2D6, > 20 µM; on Cytochrome P450 3A4, > 20 µM. Also, the remaining at 10 min in [3] worked out at 94.4%; in [4] it was 60.3%. The Papp in [9] was 1.1 ×10⁻⁶ cm/s. In addition, the EC50 in [6] is > 30 µM.
